In article PMC4511165 (Biochemistry, 2015):
“Also recorded” adds a separate entry of the source.

Legend:
MMP-14/MT1-MMP = MMP-14/MT1-MMP (Homo sapiens, UniProt P50281); experiment: Inhibition of MT1-MMP by non-cleaved peptomers; type: biochemical; settings: MS-1 up to 200 µM; concentration for MS-2 not given; data not shown
MMP-13 [1] = molecular target: T1, MMP-13 (Homo sapiens, UniProt P45452); experiment: Inhibition of MMP-13 by non-cleaved peptomers; type: biochemical; settings: MS-1 up to 200 µM; concentration for MS-2 not given; data not shown
MMP-8 [2] = molecular target: T2, MMP-8 (Homo sapiens, UniProt P22894); experiment: Inhibition of MMP-8 by non-cleaved peptomers; type: biochemical; settings: MS-1 up to 200 µM; concentration for MS-2 not given; data not shown
T2 sequence (P22894 101-467): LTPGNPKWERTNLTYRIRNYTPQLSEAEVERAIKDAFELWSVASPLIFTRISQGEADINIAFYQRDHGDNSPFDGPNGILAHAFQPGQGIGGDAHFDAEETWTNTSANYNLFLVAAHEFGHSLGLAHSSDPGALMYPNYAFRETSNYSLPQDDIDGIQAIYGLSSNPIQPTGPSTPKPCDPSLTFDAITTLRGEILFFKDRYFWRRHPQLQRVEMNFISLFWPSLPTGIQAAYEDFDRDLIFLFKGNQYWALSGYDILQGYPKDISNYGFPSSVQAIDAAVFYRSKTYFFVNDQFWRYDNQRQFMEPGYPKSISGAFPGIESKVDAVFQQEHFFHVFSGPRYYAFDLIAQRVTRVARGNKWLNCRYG

MMP-1 [3] = molecular target: T3, MMP-1 (Homo sapiens, UniProt P03956); experiment: Inhibition of MMP-1 by non-cleaved peptomers; type: biochemical; settings: MS-1 up to 200 µM; concentration for MS-2 not given; data not shown
T3 sequence (P03956 100-469): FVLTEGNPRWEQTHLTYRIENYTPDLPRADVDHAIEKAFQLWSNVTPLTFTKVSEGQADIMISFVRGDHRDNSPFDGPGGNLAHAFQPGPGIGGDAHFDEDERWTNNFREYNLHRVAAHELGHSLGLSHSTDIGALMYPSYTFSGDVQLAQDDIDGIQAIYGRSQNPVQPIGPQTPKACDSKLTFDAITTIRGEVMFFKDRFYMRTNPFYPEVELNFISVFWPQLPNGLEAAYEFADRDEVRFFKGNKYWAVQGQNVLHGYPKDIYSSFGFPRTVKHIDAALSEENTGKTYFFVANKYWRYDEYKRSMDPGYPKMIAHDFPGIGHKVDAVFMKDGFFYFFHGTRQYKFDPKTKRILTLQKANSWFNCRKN

MMP-1 [4] = molecular target: T3, MMP-1; experiment: HPLC-monitored hydrolysis of peptomeric THPs by MMP-1; type: biochemical; settings: room temperature, 24 h; MALDI-TOF MS / HPLC of products
Summary of the method: (§1)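 Full-length human enzymes were activated with 1 mM […] for 60 min at 37 °C, then diluted to 100 nM in ice-cold TSB*Zn (Tris, NaCl, CaCl2, ZnCl2, Brij-35, pH 7.5). Substrates were pre-equilibrated in TSB at 4 °C for 24 h. Reactions used 20 nM enzyme at 1:1000 enzyme:substrate for 24 h at room temperature (some also at 37 °C). Reactions were quenched with 50 mM EDTA; triplicate RP-HPLC peak integration at 220 nm, with MALDI-TOF identifying products.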

MMP-8 [5] = molecular target: T2, MMP-8; experiment: HPLC-monitored hydrolysis of peptomeric THPs by MMP-8; type: biochemical; settings: room temperature, 24 h; MALDI-TOF MS / HPLC of products
Summary of the method: as §1

[6] = molecular target: T4, MMP-14/MT1-MMP (ectodomain, soluble MT1-MMP) (Homo sapiens, UniProt P50281); experiment: HPLC-monitored hydrolysis of peptomeric THPs by MT1-MMP; type: biochemical; settings: room temperature, 24 h; MALDI-TOF MS / HPLC of products
Summary of the method: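 Soluble ectodomain was activated with 0.1 equiv trypsin-3 for 1 h at 37 °C. Trypsin was quenched with 100 equiv AEBSF for 15 min at room temperature, then the enzyme was diluted in cold TSB*Zn (pH 7.5). Substrates were pre-equilibrated in TSB at 4 °C for 24 h. Reactions used 20 nM enzyme at 1:1000 enzyme:substrate for 24 h at room temperature (some also at 37 °C). Reactions were quenched with 50 mM EDTA; triplicate RP-HPLC integration at 220 nm, MALDI-TOF for products.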

MMP-13 [7] = molecular target: T1, MMP-13; experiment: HPLC-monitored hydrolysis of peptomeric THPs by MMP-13; type: biochemical; settings: 24 h; for cleavage site, MMP-13: room temperature, MALDI-TOF MS / HPLC of products
Summary of the method: as §1

CD thermal transition = type: physicochemical; settings: decrease relative to α1(I)772–786 THP
MMP-1 [8] = molecular target: T3, MMP-1; experiment: Hydrolysis of fluorogenic; type: biochemical; settings: 30 °C; for hydrolysis of fluorogenic peptomer by MMP-1: FRET kinetic assay, TSB*Zn buffer
Summary of the method: (§2)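 Enzymes were activated with 1 mM […] at 37 °C for 60 min and diluted in TSB*Zn. The Mca/Dnp substrate was equilibrated in TSB at 4 °C for 24 h and quantified at 363 nm (εDnp 15900 M−1 cm−1). Twelve 1:1 dilutions were made from a 100 µM stock, and enzyme was added from a 100 nM 20× stock. Fluorescence was read every 8 s for 600 s at 30 °C, with a final read at 24 h. The 25 µM sample was analysed by HPLC for % cleavage; triplicate.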

MMP-8 [9] = molecular target: T2, MMP-8; experiment: Hydrolysis of fluorogenic; type: biochemical; settings: 30 °C; for hydrolysis of fluorogenic peptomer by MMP-8: FRET kinetic assay, TSB*Zn buffer
Summary of the method: as §2

MMP-13 [10] = molecular target: T1, MMP-13; experiment: Hydrolysis of fluorogenic; type: biochemical
Summary of the method: as §2

[11] = molecular target: T4, MMP-14/MT1-MMP (ectodomain, soluble MT1-MMP); experiment: Hydrolysis of fluorogenic; type: biochemical
Summary of the method: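 Soluble ectodomain was activated with 0.1 equiv trypsin-3 for 1 h at 37 °C, quenched with AEBSF and diluted in TSB*Zn. The Mca/Dnp substrate was equilibrated in TSB at 4 °C for 24 h and quantified at 363 nm. Twelve 1:1 dilutions were made from a 100 µM stock, and enzyme was added from a 100 nM 20× stock. Fluorescence was read every 8 s for 600 s at 30 °C, with a final read at 24 h. The 25 µM sample was analysed by HPLC for % cleavage; triplicate.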

MMP-3 = MMP-3 (Homo sapiens, UniProt P08254); experiment: Hydrolysis of Ac-pfTHP-1 by noncollagenolytic MMP-3; type: biochemical; settings: data not shown
MMP-3, sequence (P08254 100-477, species assumed): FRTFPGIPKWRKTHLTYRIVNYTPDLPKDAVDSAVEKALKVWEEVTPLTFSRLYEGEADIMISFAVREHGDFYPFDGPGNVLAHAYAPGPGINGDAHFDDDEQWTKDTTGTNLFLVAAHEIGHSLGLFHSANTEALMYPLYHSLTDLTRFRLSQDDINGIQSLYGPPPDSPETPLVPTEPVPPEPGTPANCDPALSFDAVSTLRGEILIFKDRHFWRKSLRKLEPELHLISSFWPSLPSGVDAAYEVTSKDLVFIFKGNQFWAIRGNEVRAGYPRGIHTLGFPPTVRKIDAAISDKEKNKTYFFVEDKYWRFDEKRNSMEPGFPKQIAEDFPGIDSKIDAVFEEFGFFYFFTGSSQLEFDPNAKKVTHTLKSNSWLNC

[12] = RP-HPLC, 25 µM peptomer, 24 h, data not shown
[13] = RP-HPLC, 25 µM peptomer, 30 °C, 24 h, data not shown

Substance	cleavage site, MMP-1 (MMP-1 [4])	cleavage site, MMP-8 (MMP-8 [5])	cleavage site, MT1-MMP [6]	cleavage site, MMP-13 (MMP-13 [7])	Tm lower than that of parent THP by (CD thermal transition) [°C]	also measured
(GPO)4-GPQG-NIle-AGQRGVVGLO(GPO)4-NH2 [MS-1]						inhibition of MT1-MMP (MMP-14/MT1-MMP): No inhibition; inhibition of MMP-13 (MMP-13 [1]): No inhibition; inhibition of MMP-8 (MMP-8 [2]): No inhibition; inhibition of MMP-1 (MMP-1 [3]): No inhibition
(GPO)4GPQGIAGQRGVVG-NLeu-O(GPO)4-NH2 [MS-7]	Gly775–Ile776 bond	Gly775–Ile776 bond	Gly775–Ile776 bond	Gly775–Ile776 bond		difference in MMP-13 hydrolysis versus parent THP (MMP-13 [7]; 37 °C, RP-HPLC, peptomer better substrate than parent THP): 2 fold
(GPO)4G-Sar-QGIAGQRGVVGLO(GPO)4-NH2 [MS-4]					4	
(GPO)4GPQGWAGQRGVVG-NLeu-O(GPO)4-NH2 [MS-10]		Gly775-Trp776 bond	Gly775-Trp776 bond; also recorded: occurring at several bonds	Gly775-Trp776 bond		
(GPO)4GPQ-Sar-IAGQRGVVGLO(GPO)4-NH2 [MS-3]	between Sar775 and Ile776	between Sar775 and Ile776	between Sar775 and Ile776	between Sar775 and Ile776	20	
(GPO)4GPQ-Sar-IAGQRGVVG-NLeu-GLO(GPO)4- NH2 [MS-9]	between Sar775 and Ile776	between Sar775 and Ile776	between Sar775 and Ile776	between Sar775 and Ile776	13.5	
(GPO)4GP-Lys(Mca)-G-Sar-AGQRGV-Lys(Dnp)-G- NLeu-O(GPO)4-NH2 [pfTHP-1]						hydrolysis of fluorogenic peptomer by MMP-1 (MMP-1 [8]): unable to hydrolyze; hydrolysis of fluorogenic peptomer by MMP-8 (MMP-8 [9]): unable to hydrolyze; cleavage site of fluorogenic peptomer, MMP-13 (MMP-13 [10]): between Gly778 and Gln779; cleavage sites of fluorogenic peptomer, MT1-MMP [11]: Gly781–Val782 and Arg780–Gly781 bonds
Ac-(GPO)4-GP-Lys(Mca)-G-Sar-AGQRGV-Lys(Dnp) G-NLeu-O(GPO)4-NH2 [Ac-pfTHP-1]						hydrolysis of fluorogenic peptomer by MMP-1 (MMP-1 [8]): unable to hydrolyze; hydrolysis by MMP-1 (MMP-1 [8]; [12]): < 1%; hydrolysis by MMP-3 (MMP-3): not able to hydrolyze; hydrolysis of fluorogenic peptomer by MMP-8 (MMP-8 [9]): unable to hydrolyze; hydrolysis by MMP-8 (MMP-8 [9]; [12]): < 2%; hydrolysis by MMP-13 (MMP-13 [10]; [13]): 65%; cleavage site of fluorogenic peptomer, MMP-13 (MMP-13 [10]): between Gly778 and Gln779; hydrolysis by MT1-MMP [11, 13]: 22%; cleavage sites of fluorogenic peptomer, MT1-MMP [11]: Gly781–Val782 and Arg780–Gly781 bonds
